Here are results for 24 compounds from ChEMBL document CHEMBL1137132, “The synthesis and SAR of 2-arylsulfanyl-phenyl piperazinyl acetic acids as glyT-1 inhibitors” (Bioorg Med Chem Lett, 2004).

The target of the first data set is T1, Sodium- and chloride-dependent glycine transporter 1 (Homo sapiens, UniProt P48067).
T1 sequence (P48067 whole entry): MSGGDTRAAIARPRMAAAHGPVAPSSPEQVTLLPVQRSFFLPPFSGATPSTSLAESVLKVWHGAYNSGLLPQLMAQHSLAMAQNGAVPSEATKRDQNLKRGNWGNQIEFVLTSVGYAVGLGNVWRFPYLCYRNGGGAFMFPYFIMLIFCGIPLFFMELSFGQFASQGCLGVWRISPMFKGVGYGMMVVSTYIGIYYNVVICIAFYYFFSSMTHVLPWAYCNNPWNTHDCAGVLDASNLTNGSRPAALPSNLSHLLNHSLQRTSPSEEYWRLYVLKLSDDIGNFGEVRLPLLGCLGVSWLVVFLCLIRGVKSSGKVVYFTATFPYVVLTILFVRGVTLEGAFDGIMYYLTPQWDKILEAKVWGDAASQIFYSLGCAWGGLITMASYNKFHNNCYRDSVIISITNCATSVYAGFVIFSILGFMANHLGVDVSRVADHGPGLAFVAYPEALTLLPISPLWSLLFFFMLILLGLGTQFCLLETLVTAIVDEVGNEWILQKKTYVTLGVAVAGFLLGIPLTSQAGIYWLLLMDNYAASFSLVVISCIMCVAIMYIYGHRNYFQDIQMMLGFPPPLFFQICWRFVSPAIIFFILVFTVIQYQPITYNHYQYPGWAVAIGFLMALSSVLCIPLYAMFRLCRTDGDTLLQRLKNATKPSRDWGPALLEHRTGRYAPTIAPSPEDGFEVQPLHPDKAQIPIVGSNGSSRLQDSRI
As to the kind of experiment: Inhibition of uptake of [3H]-glycine into cells transfected with human GlyT-1b transporter.
Details: not given
What is called IC50 is the midpoint of a concentration-inhibition curve. A high value points to weaker potency in that assay. Compound `COc1ccc(Sc2ccccc2N2CCN(CC(=O)O)C(C)C2)cc1` (stereo not drawn) registered an IC50 of 1700 nM.

Compound `COc1ccc(Sc2ccccc2N2CC(C)N(CC(=O)O)CC2C)cc1` (stereo not drawn) gave a half-maximal inhibitory concentration (IC50) of 580 nM. This IC50 is about 2.9-fold lower than that of the compound before.

As to `COc1ccc(Sc2ccccc2N2C[C@H](C)N(CC(=O)O)C[C@@H]2C)cc1`, the midpoint of inhibition, the IC50, lay at 18000 nM.

Consider `CC1CN(c2ccccc2Sc2ccccc2)C(C)CN1CC(=O)O` (stereo not drawn), for which half-maximal inhibition (IC50) was put at 2900 nM.

In the case of `COc1ccc(Sc2ccc(OC)cc2N2CC(C)N(CC(=O)O)CC2C)cc1` (stereo not drawn), the IC50 is above 50000 nM.

Regarding `COc1ccc(Sc2ccc(Cl)cc2N2CCN(CC(=O)O)C(C)C2)cc1` (stereo not drawn), the IC50 came to 290 nM.

For `CC1CN(c2ccccc2Sc2ccc(-c3ccccc3)cc2)C(C)CN1CC(=O)O` (stereo not drawn), the IC50 was above 10000 nM.

In turn, `COc1ccc(Sc2ccccc2N2CCN(CC(=O)O)CC2)cc1` showed an IC50 above 10000 nM.

The compound `COc1ccc(Sc2ccc(Cl)cc2N2CC(C)N(CC(=O)O)CC2C)cc1` (stereo not drawn) had an IC50 of 1700 nM.

The compound `CC1CN(c2ccccc2Sc2ccc(Cl)cc2)C(C)CN1CC(=O)O` (stereo not drawn) came in with an IC50 of 360 nM.

Regarding `COc1ccc(Sc2ccccc2N2C[C@@H](C)N(CC(=O)O)C[C@H]2C)cc1`, the IC50 was determined as 16000 nM. Compared with the last compound, the IC50 is about 44-fold higher.

On to `Cc1ccc(Sc2ccccc2N2CC(C)N(CC(=O)O)CC2C)cc1` (stereo not drawn), for which 550 nM corresponded to half-maximal inhibition (IC50).

`CN(CC[C@@H](Oc1ccc(C(F)(F)F)cc1)c1ccccc1)CC(=O)O` had an IC50 of 320 nM.

In turn, `CC(=O)Nc1ccc(Sc2ccccc2N2CC(C)N(CC(=O)O)CC2C)cc1` (stereo not drawn) registered an IC50 of 22000 nM.

As to `COc1ccc(Sc2ccc(C)cc2N2CCN(CC(=O)O)C(C)C2)cc1` (stereo not drawn), half-maximal inhibition (IC50) was put at 1600 nM.

The compound `COc1ccc(Sc2ccc(Cl)cc2N2CCN(CC(=O)O)[C@@H](C)C2)cc1` yielded a 50% inhibitory concentration (IC50) of 1400 nM.

With `COc1ccc(Sc2ccccc2N2CCN(CC(=O)O)C(C)(C)C2)cc1`, the IC50 stood at 1500 nM.

Compound `CC1CN(c2ccccc2Sc2ccc(F)cc2)C(C)CN1CC(=O)O` (stereo not drawn) yielded an IC50 of 1900 nM.

Take `COc1ccc(Sc2ccccc2N2C[C@H](C)N(CC(=O)O)C[C@H]2C)cc1`: half-maximal inhibition (IC50) required 53000 nM.

Turning to `COc1ccc(Sc2ccc(Cl)cc2N2CCN(CC(=O)O)[C@H](C)C2)cc1`, the IC50 stood at 150 nM. Compared with the last compound, the IC50 is about 350-fold lower.

For `COc1ccc(Sc2ccccc2N2C[C@@H](C)N(CC(=O)O)C[C@@H]2C)cc1`, the IC50 is 160 nM. This IC50 and that of the compound before are within 1.5-fold of each other.

In turn, `COc1ccc(Sc2ccccc2N2CCN(CC(=O)O)CC2C)cc1` (stereo not drawn) had an IC50 above 10000 nM.

As to `CC1CN(c2ccccc2Sc2ccc(O)cc2)C(C)CN1CC(=O)O` (stereo not drawn), the IC50 amounted to 3600 nM.

`COc1ccc(Sc2ccc(OC)cc2N2CCN(CC(=O)O)C(C)C2)cc1` (stereo not drawn): the IC50 was 4600 nM.

System in the next data set: not listed separately
The experiment in a line: Half-life in rat. It counts as ADME. Particulars: in vivo.
By half-life is commonly meant the time in which the quantity being followed falls by half. The low end stands for fast loss, the high end for slow loss. Turning to `COc1ccc(Sc2ccc(Cl)cc2N2CCN(CC(=O)O)[C@H](C)C2)cc1`, the half-life is 240 min.

The next data set deals with Rattus norvegicus. The experiment in a line: Compound tested for increase in levels of glycine in the ventral hippocampus at a dose of 4.6 mg/kg after 60 min of s.c. administration. It counts as functional.
Details: not given
In short, it runs like this: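 In vivo microdialysis in freely moving rats, ventral hippocampus. Compound given subcutaneously. Extracellular glycine measured, with mean basal pre-injection values normalised to 100%; n is the number of animals.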
`COc1ccc(Sc2ccc(Cl)cc2N2CCN(CC(=O)O)[C@H](C)C2)cc1` gave an Increase of 140%.

System in a further data set: not listed separately
As to the kind of experiment: Plasma clearance in rat.
Details: not given
The format is ADME, organism-based.
A word on the clearance: it is the rate of elimination divided by the concentration. High values mean a high capacity for elimination, low ones a low capacity for elimination. `COc1ccc(Sc2ccc(Cl)cc2N2CCN(CC(=O)O)[C@H](C)C2)cc1` gave a clearance of 6.67 mL/min/kg.

System in the next data set: not listed separately
As to the kind of experiment: Oral bioavailability in rat. The format is ADME, organism-based. Particulars: in vivo. An outline of the steps:
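Rat pharmacokinetics, oral dosing as a solution.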
One may read the bioavailability as the share of a dose that reaches the circulation, judged against a reference dose that is usually intravenous. A lower bioavailability goes with poor availability. On to `COc1ccc(Sc2ccc(Cl)cc2N2CCN(CC(=O)O)[C@H](C)C2)cc1`, for which the bioavailability was 100%.
